Test results from publication PMC6290999 (Journal of controlled release : official journal of the …, 2017).

Assays:
Pin1 [1] = molecular target: T1, Pin1 (Homo sapiens, UniProt Q13526); test: Western blotting of Pin1 and its substrates in HCC cells; type: cell-based; conditions: 72 h; for Pin1 expression: 20 μM ATRA
Outline: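 PIN1-shRNA or scrambled-shRNA HuH7 and PLC lines were made by lentiviral transduction with 1 μg/mL puromycin selection. Lysates prepared in RIPA and quantified by BCA, run on SDS-PAGE and transferred to PVDF. Blocked in 5% milk, probed with anti-Pin1 (1:3000) then HRP secondary, detected by chemiluminescence; β-actin as loading control.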

shV–HuH7 cells = test: Cell viability assay; type: cell-based, human; conditions: 20 μM, 72 h
HuH7 cells [2] = test: Cell cycle and apoptosis analysis; type: cell-based, human; conditions: 10 μM and 20 μM ATRA, 72 h
Outline: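 HuH7 seeded at 0.9 × 10⁴ cells/cm², cultured overnight, then given blank PLLA particles (0.25 mg/mL), free drug (10 and 20 μM) or drug-loaded PLLA particles (10 and 20 μM drug) for 72 h; untreated cells as control. Trypsinised cells fixed in 70% ethanol (4°C, 2 h), stained with propidium iodide (30 min, 37°C, dark) using a kit, then analysed by flow cytometry.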

[3] = tested on: normal human liver L-02 cells; test: Cell viability assay; type: cell-based; conditions: even at 20 μM
shPin1–HuH7 cells = test: Cell viability assay; type: cell-based, human; conditions: 20 μM
shV–PLC cells = test: Cell viability assay; type: cell-based, human; conditions: 20 μM; 24 h, 48 h, 72 h
Outline: (§1)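 Stable lines made by lentiviral pLKO.1 shRNA (PIN1 or scrambled) produced in 293T with pVSVG, pREV and pMDL helpers. PLC cells were infected, selected with 1 μg/mL puromycin and checked by Western blot. Viability read by MTT: 3 h incubation, DMSO solubilisation, 490 nm, expressed as OD sample/OD control × 100.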

HuH7 cells [4] = test: Focus formation assay; type: cell-based, human; conditions: 72 h treatment, then 10~14 days; vs control cells
Outline: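 HuH7 seeded at 500 or 2000 cells/well in 12- or 6-well plates, cultured overnight, then treated 72 h with blank PLLA particles, free drug or drug-loaded PLLA particles. Medium then replaced and cells grown 10~14 days. Fixed and stained with 0.5% methylene blue in methanol; colonies above 50 cells counted. Focus area given as % of untreated control; triplicates.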

[5] = under physiological conditions ref 41; cited from earlier work
PLC cells = test: Cell viability assay; type: cell-based, human; conditions: 0 to 40 μM ATRA; 24 h, 48 h, 72 h
Outline: (§2)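 Seeded in 96-well plates at 3000 (HuH7) or 6000 (PLC) cells/well in DMEM or MEM with 10% FBS and cultured overnight. Treated with blank PLLA particles, free drug or drug-loaded PLLA particles; untreated control. MTT (5 mg/mL stock) added for 3 h, formazan dissolved in DMSO, absorbance read at 490 nm. Viability = OD sample/OD control × 100; IC50 calculated from inhibition rates.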

shPin1–PLC cells = test: Cell viability assay; type: cell-based, human; conditions: 20 μM; 24 h, 48 h, 72 h
Outline: as §1

HuH7 cells [6] = test: Cell viability assay; type: cell-based, human; conditions: 0 to 40 μM ATRA; 24 h, 48 h, 72 h
Outline: as §2

[7] = Weight of mice in xenograft experiment; type: in vivo, BALB/c nu/nu mice; conditions: 3 weeks treatment
Outline: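 Male BALB/c nu/nu mice bore subcutaneous hind-limb HuH7 xenografts (4 × 10⁶ cells) and were randomised at about 50 mm³. Groups received saline, free drug (ethanol diluted in corn oil), blank PLLA particles, slow-release pellet, or drug-loaded particles in saline. Dosing was i.p. at 15 mg/kg drug, twice weekly for three weeks. Body weight recorded weekly.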

Pin1 [8] = molecular target: T1, Pin1; test: Pin1 and substrate expression in xenograft tumors; type: in vivo, BALB/c nu/nu mice; conditions: immunofluorescence staining, 3 weeks treatment
Outline: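 Male nude mice carried subcutaneous hind-limb HuH7 xenografts (4 × 10⁶ cells) and were treated for three weeks. Frozen tumour sections (10 μm) fixed in acetone 10 min, permeabilised and blocked with 1% Triton X-100 plus 10% donkey serum for 40 min. Primary antibodies (PIN1, Ki67) applied 24 h at 4°C, secondary 1 h at room temperature, DAPI nuclear stain.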

T1 sequence (Q13526 whole entry): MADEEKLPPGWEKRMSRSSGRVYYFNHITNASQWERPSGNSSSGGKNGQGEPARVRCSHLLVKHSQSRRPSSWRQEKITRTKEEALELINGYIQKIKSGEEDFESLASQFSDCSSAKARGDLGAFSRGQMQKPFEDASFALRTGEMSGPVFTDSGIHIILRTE

Question: For CC1=C(/C=C/C(C)=C/C=C/C(C)=C/C(=O)O)C(C)(C)CCC1 [ATRA, all-trans retinoic acid], which “Expression of Pin1 and its substrates (β-catenin, c-JUN, NF-κB, Cyclin D1, CDK2, CDK6)” value (Pin1 [1]; HuH7 and PLC cells, 5-20 μM ATRA) is on record?
Answer: Its value is “obvious dose-dependent down-regulations”.

Question: What about the Pin1 expression (Pin1 [1]; shPin1–HuH7 and shPin1–PLC cells) of the same molecule?
Answer: The Pin1 expression was “did not affect”.

Question: What about the Pin1 expression (Pin1 [1]; shV–HuH7 and shV–PLC cells) of the same molecule?
Answer: Its Pin1 expression is “significantly down-regulated”.

Question: What about the “Decrease of cell viability” value (shV–HuH7 cells) of the same molecule?
Answer: The value was “approximately 36%”.

Question: And the “Inhibition on cell viability” value (shV–HuH7 cells; 24 h, 48 h)?
Answer: Its value is “very significant (p < 0.001) time-dependent inhibition”.

Question: What about the Apoptosis (HuH7 cells [2]) of the same molecule?
Answer: The Apoptosis was “did not induce significant apoptosis”.

Question: What about the “Proportion of cells in G0/G1 phase” value (HuH7 cells [2]) of the same molecule?
Answer: The value was “significantly increased”.

Question: And the “Proportion of cells in G2/M phase” value (HuH7 cells [2])?
Answer: The value was “decreased”.

Question: What about the “Inhibition on viability of L-02 cells” value [3] of the same molecule?
Answer: The value was “no significant inhibition”.

Question: And the “Decrease of cell viability” value (shPin1–HuH7 cells; 24 h and 48 h)?
Answer: The value was “did not decrease cell viability”.

Question: And the “Reduction of cell viability” value (shPin1–HuH7 cells; 72 h)?
Answer: The value was “about 15%”.

Question: And the “Inhibition on cell viability” value (shV–PLC cells)?
Answer: Its value is “significant time-dependent inhibition”.

Question: And the “Number and area of foci” value (HuH7 cells [4])?
Answer: The value was “significant dose-dependent reductions”.

Question: And the Aqueous solubility [5]?
Answer: The Aqueous solubility was 0.21 µM.

Question: What about the “Inhibition on PLC cell viability” value (PLC cells) of the same molecule?
Answer: The value was “dose-dependent inhibition”.

Question: What about the “Decrease of cell viability” value (shPin1–PLC cells) of the same molecule?
Answer: The value was “did not decrease cell viability”.

Question: And the “Inhibition on HuH7 cell viability” value (HuH7 cells [6])?
Answer: Its value is “Dose-dependent inhibition”.

Question: And the “Weights of mice vs saline group” value [7]?
Answer: Its value is “did not induce significant changes”.

Question: What about the “Expression of Pin1 and Ki67 in tumors vs saline group” value (Pin1 [8]) of the same molecule?
Answer: The value was “did not induce obvious changes”.
